Assay results as given in ChEMBL document CHEMBL3272325, “Structure-activity relationships of dimeric Catharanthus alkaloids. 1. Deacetylvinblastine amide (vindesine) sulfate” (J Med Chem, 1978).

How the values were obtained:
[1] = test system: P388; assay: Antitumor activity against mouse P388 cells allografted in mouse assessed as increase in life span at 4 mg/kg/day, ip after 1 day; format: functional; settings: 24 h, route intraperitoneal
Outline: (§1)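 P388 ascites implanted ip in mice, 10 animals per group. Sulfate salts given ip either daily on days 1-9 or as a single dose on day 1. Median life span was calculated using all deaths and survivors. Percent increase in life span was taken over untreated controls. The highest nontoxic dose was noted.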

[2] = Antitumor activity against mouse Ridgeway osteogenic sarcoma cells allografted in mouse at 0.2 to 0.3 mg/kg/day, ip; format: functional; settings: route intraperitoneal
Outline: (§2)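 Ridgeway osteogenic sarcoma and Gardner lymphosarcoma in mice, with sulfate salts given ip daily on days 1-9. Tumor growth inhibition versus controls scored in bands: +++ = 75-100%, ++ = 50-75%, ± = under 25%.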

[3] = test system: B16; assay: Antitumor activity against mouse B16 cells allografted in C57Bl/6 mouse assessed as increase in life span at 0.9 mg/kg/day, ip administered on day 1, 5 and 9 measured for 61 days relative to control; format: functional; settings: route intraperitoneal
Outline: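 C57BL/6 mice implanted ip with 0.5 mL of B16 melanoma brei. Alkaloid sulfate salts given ip on days 1, 5, 9 or on days 5, 9, 13. Percent increase in life span measured against controls; experiment ended at 61 days.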

[4] = test system: B16; assay: Antitumor activity against mouse B16 cells allografted in B6D2F1 mouse assessed as mean survival time at 3 mg/kg/day, ip administered on day 5, 9 and 13 (reference value: 20.0 days); format: functional; settings: route intraperitoneal
Outline: (§3)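 Male B6D2F1 mice implanted ip on day 0 with 0.25 mL of a 20% (w/v) B16 melanoma brei. Alkaloid sulfate salts given ip on days 1, 5, 9 or on days 5, 9, 13, groups of 10, against 30 untreated controls. Read-outs: median survival time with range of individual deaths, and percent increase in life span, with survivors counted on day 56.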

[5] = test system: B16; assay: Antitumor activity against mouse B16 cells allografted in B6D2F1 mouse assessed as increase in life span at 0.389 mg/kg/day, ip administered on day 5, 9 and 13 measured for 56 days relative to untreated control; format: functional; settings: route intraperitoneal; outline: as §3
[6] = test system: B16; assay: Antitumor activity against mouse B16 cells allografted in B6D2F1 mouse assessed as mean survival time at 1.8 mg/kg/day, ip administered on day 5, 9 and 13 (reference value: 20.0 days); format: functional; settings: route intraperitoneal; outline: as §3
[7] = test system: P388; assay: Antitumor activity against mouse P388 cells allografted in mouse assessed as increase in life span at 2.7 mg/kg/day, ip after 1 day; format: functional; settings: 24 h, route intraperitoneal; outline: as §1
[8] = Acute toxicity in rat; format: organism-based; settings: in vivo
[9] = test system: B16; assay: Antitumor activity against mouse B16 cells allografted in B6D2F1 mouse assessed as mean survival time at 0.648 mg/kg/day, ip administered on day 5, 9 and 13 (reference value: 20.0 days); format: functional; settings: route intraperitoneal; outline: as §3
[10] = test system: B16; assay: Antitumor activity against mouse B16 cells allografted in B6D2F1 mouse assessed as mean survival time at 1.08 mg/kg/day, ip administered on day 1, 5 and 9 (reference value: 20.0 days); format: functional; settings: route intraperitoneal; outline: as §3
[11] = test system: B16; assay: Antitumor activity against mouse B16 cells allografted in B6D2F1 mouse assessed as increase in life span at 0.648 mg/kg/day, ip administered on day 5, 9 and 13 measured for 56 days relative to untreated control; format: functional; settings: route intraperitoneal; outline: as §3
[12] = test system: B16; assay: Antitumor activity against mouse B16 cells allografted in C57Bl/6 mouse assessed as mean survival time at 0.9 mg/kg/day, ip administered on day 1, 5 and 9 (reference value: 24.6 days); format: functional; settings: route intraperitoneal
[13] = test system: Gallus gallus; assay: Neurotoxicity in iv dosed chicken assessed as neuromuscular disturbance by measuring loss of balance; format: organism-based; settings: in vivo
[14] = test system: B16; assay: Antitumor activity against mouse B16 cells allografted in B6D2F1 mouse assessed as increase in life span at 0.389 mg/kg/day, ip administered on day 1, 5 and 9 measured for 56 days relative to untreated control; format: functional; settings: route intraperitoneal; outline: as §3
[15] = Antitumor activity against mouse Gardner lymphosarcoma cell allografted in mouse at 0.2 to 0.3 mg/kg/day, ip; format: functional; settings: route intraperitoneal; outline: as §2
[16] = test system: B16; assay: Antitumor activity against mouse B16 cells allografted in B6D2F1 mouse assessed as increase in life span at 1.08 mg/kg/day, ip administered on day 1, 5 and 9 measured for 56 days relative to untreated control; format: functional; settings: route intraperitoneal; outline: as §3
[17] = test system: P388; assay: Antitumor activity against mouse P388 cells allografted in mouse assessed as increase in life span at 6 mg/kg/day, ip after 1 day; format: functional; settings: 24 h, route intraperitoneal; outline: as §1
[18] = test system: B16; assay: Antitumor activity against mouse B16 cells allografted in B6D2F1 mouse assessed as increase in life span at 1.8 mg/kg/day, ip administered on day 5, 9 and 13 measured for 56 days relative to untreated control; format: functional; settings: route intraperitoneal; outline: as §3
[19] = Acute toxicity in ip dosed mouse; format: organism-based; settings: in vivo
[20] = test system: B16; assay: Antitumor activity against mouse B16 cells allografted in B6D2F1 mouse assessed as mean survival time at 1.08 mg/kg/day, ip administered on day 5, 9 and 13 (reference value: 20.0 days); format: functional; settings: route intraperitoneal; outline: as §3
[21] = test system: Rhesus monkey; assay: Neurotoxicity in iv dosed monkey assessed as peripheral neuropathy; settings: in vivo

CC[C@]1(O)C[C@@H]2CN(CCc3c([nH]c4ccccc34)[C@@](C(=O)OC)(c3cc4c(cc3OC)N(C)[C@H]3[C@@](O)(C(N)=O)[C@H](O)[C@]5(CC)C=CCN6CC[C@]43[C@@H]65)C2)C1.O=S(=O)(O)O [VINDESINE SULFATE]
ILS at 4 mg/kg/day [1]: 77%
TGI [2]: 75%
ILS at 0.9 mg/kg/day [3]: 60%
MST [4]: 29.5 days
ILS at 0.389 mg/kg/day [5]: 25%
MST [6]: 39 days
ILS at 2.7 mg/kg/day [7]: 95%
LD50 [8]: 2 mg/kg
MST [9]: 27 days
MST [10]: 42 days
ILS at 0.648 mg/kg/day [11]: 35%
MST [12]: 39.3 days
Activity [13]: Non-toxic
ILS at 0.389 mg/kg/day [14]: 85%
TGI [15]: 75%
ILS at 1.08 mg/kg/day [16]: 110%
ILS at 6 mg/kg/day [17]: 109%
ILS at 1.8 mg/kg/day [18]: 90%
LD50 [19]: 6.3 mg/kg
MST [20]: 31.5 days
Activity [21]: Non-toxic
